Experimental data reported in ChEMBL document CHEMBL2177030.
Active and inactive are the calls of the source. No cut-off for these calls is given here.

Assays:
[1] = biological target: T1, Pancreatic lipase-related protein 2 (Cavia porcellus) (UniProt P81139); assay: Inhibition of guinea pig recombinant PLRP2 expressed in Aspergillus oryzae at 200 molar excess compound concentration pre-incubated for 2 hrs with enzyme before substrate addition by pH-stat technique
T1 sequence (whole entry): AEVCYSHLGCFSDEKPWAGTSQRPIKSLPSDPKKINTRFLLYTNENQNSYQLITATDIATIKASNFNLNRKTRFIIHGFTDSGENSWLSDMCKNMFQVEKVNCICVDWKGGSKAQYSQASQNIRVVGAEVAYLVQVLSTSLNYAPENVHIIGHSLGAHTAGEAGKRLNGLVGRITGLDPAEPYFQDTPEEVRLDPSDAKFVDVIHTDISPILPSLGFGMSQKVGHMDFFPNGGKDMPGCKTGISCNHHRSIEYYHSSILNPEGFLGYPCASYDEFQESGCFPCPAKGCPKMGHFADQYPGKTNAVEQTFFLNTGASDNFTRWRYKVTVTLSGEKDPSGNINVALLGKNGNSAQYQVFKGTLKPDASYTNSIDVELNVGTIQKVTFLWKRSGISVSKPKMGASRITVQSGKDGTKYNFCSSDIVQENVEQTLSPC

[2] = biological target: T2, Gastric triacylglycerol lipase (Canis lupus familiaris) (UniProt P80035); assay: Inhibition of dog recombinant gastric lipase expressed in transgenic maize at 200 molar excess compound concentration pre-incubated for 2 hrs with enzyme before substrate addition by pH-stat technique; type: single protein; conditions: Stomach
T2 sequence (whole entry): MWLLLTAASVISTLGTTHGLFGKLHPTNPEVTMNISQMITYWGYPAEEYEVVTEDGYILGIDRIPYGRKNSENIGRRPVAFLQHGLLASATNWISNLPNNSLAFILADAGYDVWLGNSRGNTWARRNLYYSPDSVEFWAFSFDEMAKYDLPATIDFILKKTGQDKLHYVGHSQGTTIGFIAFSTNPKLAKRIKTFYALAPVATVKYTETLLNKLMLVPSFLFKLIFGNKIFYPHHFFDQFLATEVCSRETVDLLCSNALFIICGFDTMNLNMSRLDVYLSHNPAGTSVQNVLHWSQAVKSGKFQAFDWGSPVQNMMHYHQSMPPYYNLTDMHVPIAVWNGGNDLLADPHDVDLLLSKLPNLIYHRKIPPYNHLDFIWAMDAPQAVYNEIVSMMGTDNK

[3] = biological target: T3, Cutinase 1 (Fusarium vanettenii) (UniProt P00590); assay: Inhibition of Fusarium solani pisi cutinase pre-incubated for 30 mins with enzyme before substrate addition by pH-stat technique
T3 sequence (whole entry): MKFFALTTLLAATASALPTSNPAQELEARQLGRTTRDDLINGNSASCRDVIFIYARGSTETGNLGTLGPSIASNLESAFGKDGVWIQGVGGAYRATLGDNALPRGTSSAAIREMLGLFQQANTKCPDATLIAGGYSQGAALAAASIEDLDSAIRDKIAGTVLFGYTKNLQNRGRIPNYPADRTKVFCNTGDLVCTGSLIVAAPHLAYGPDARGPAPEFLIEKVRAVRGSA
Outline: (§1)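 Cutinase was preincubated for 30 min at 25 °C in 2 mM NaTDC, substrate absent, at inhibitor molar excess xI 2, 4, 20, 40 or 100. Residual activity was measured by pH-stat at 37 °C on TC4 emulsion at pH 8.0 with 0.25 mM NaTDC. xI50 is the molar excess giving 50% activity. Isopropanol controls were run. At least duplicate.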

[4] = biological target: T3, Cutinase 1 (Fusarium vanettenii); assay: Inhibition of Fusarium solani pisi cutinase assessed as half inactivation time pre-incubated with enzyme before substrate addition by pH-stat technique
Outline: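 Cutinase was preincubated at 25 °C with inhibitor at xI 4 in 2 mM NaTDC for 1 h. Residual activity was sampled at intervals by pH-stat at 37 °C on TC4 emulsion in 2.5 mM Tris-HCl pH 8.0, 150 mM NaCl, 0.25 mM NaTDC. t1/2 was taken from the time course. Runs were done at least in duplicate.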

[5] = system: Mycobacterium tuberculosis; assay: Inhibition of Mycobacterium tuberculosis LipY at 40 molar excess compound concentration pre-incubated for 30 mins with enzyme before substrate addition by pH-stat technique
[6] = biological target: Monoacylglycerol lipase (Mycobacterium tuberculosis H37Rv) (UniProt O07427); assay: Inhibition of Mycobacterium tuberculosis Rv0183 pre-incubated for 30 mins with enzyme before substrate addition by pH-stat technique
Outline: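 Rv0183 was preincubated 30 min at 25 °C without NaTDC at inhibitor molar excess 2, 4, 20, 40 or 100. Residual monoglyceride lipase activity was measured by pH-stat at 37 °C with MC18 emulsion, pH 8.0, 3 mM NaTDC. xI50 was read from the residual-activity curve. Solvent controls were run. At least duplicate.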

[7] = biological target: T3, Cutinase 1 (Fusarium vanettenii); assay: Inhibition of Fusarium solani pisi cutinase assessed as residual enzyme activity pre-incubated for 30 mins with enzyme before substrate addition by pH-stat technique; outline: as §1
[8] = biological target: T4, Pancreatic triacylglycerol lipase (Homo sapiens) (UniProt P16233); assay: Inhibition of human recombinant pancreatic lipase expressed in Pichia pastoris at 200 molar excess compound concentration pre-incubated for 2 hrs with enzyme before substrate addition by pH-stat technique
T4 sequence (whole entry): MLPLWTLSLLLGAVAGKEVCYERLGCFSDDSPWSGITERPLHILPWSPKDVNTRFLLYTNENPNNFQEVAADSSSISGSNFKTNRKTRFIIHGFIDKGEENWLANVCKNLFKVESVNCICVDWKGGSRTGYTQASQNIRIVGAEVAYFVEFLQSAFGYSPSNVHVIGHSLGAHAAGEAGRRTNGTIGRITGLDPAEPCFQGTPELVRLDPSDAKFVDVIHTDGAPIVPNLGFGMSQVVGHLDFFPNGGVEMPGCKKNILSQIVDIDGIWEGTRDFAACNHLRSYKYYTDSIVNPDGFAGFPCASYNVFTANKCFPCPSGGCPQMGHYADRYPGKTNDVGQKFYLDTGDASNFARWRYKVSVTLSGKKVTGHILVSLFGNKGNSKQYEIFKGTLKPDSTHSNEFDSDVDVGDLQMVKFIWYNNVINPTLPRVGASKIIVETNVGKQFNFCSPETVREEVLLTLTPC

Sequence of Monoacylglycerol lipase (Mycobacterium tuberculosis H37Rv) (O07427 whole entry): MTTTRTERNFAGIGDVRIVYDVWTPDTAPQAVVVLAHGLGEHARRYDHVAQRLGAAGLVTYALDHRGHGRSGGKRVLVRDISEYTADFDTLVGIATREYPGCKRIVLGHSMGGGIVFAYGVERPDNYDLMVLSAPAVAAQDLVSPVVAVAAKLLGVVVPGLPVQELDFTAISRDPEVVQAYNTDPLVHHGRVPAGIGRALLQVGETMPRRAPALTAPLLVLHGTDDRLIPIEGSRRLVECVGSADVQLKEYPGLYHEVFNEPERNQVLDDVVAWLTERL

`CO[P@]1(=O)OC[C@H]2COC(=O)C2=C(C)O1` (racemic) was tested, and the inhibition [1] was “inactive”, the inhibition [2] was “inactive” and the XI50 [3] was 0.96 molar excess. The T1/2 [4] was 10.8 s, the inhibition [5] was 14% and the XI50 [6] was 5.22 molar excess. For the same compound, the Activity [7] was 6% and the inhibition [8] was “inactive”.
